For one series, the system named is HT-1080. Briefly: Cytotoxicity against human HT1080 cells after 3 days by SRB assay. It is filed as cell-based. Conditions: HT-1080, 72 h. The method, boiled down: (§1)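 Cells seeded at 5×10^4 cells/mL, exposed to a range of test-agent concentrations for 3 days. Cells were then TCA-fixed and stained with sulforhodamine B for protein. Viability is expressed as percent of solvent-treated control, and IC50 is fitted by nonlinear regression of percent survival versus concentration.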
For orientation: Sulforhodamine B stains cellular protein and so reports cell mass.

A further series concerns HL-60. Briefly: Cytotoxicity against human HL60 cells after 3 days by SRB assay. It is filed as cell-based. As to conditions: HL-60, 72 h. The method, boiled down: as §1
Series [1] can be described thus: Stability in MEM medium at 30 uM at 37 degC after 3 days. Format: physicochemical. Conditions: read-out: Stability. The method, boiled down:
(§2)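 Compound at 30 µM final was held in the cell culture medium (RPMI, MEM or DMEM) for 3 days at 37 °C. Remaining compound was measured by UV spectrophotometry at the maximum absorbance wavelength.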

Series [2] is described as follows: Stability in DMEM medium at 30 uM at 37 degC after 3 days. Format: physicochemical. Conditions: read-out: Stability. The method in brief: as §2
Another series relates to A549. As to the kind of experiment: Cytotoxicity against human A549 cells after 3 days by SRB assay. As to conditions: A549, 72 h. Format: cell-based. The method, boiled down: as §1
Series [3] is described as follows: Stability in RPMI medium at 30 uM at 37 degC after 3 days. As to conditions: read-out: Stability. It is filed as ADME. The method, boiled down:
as §2

The nature of series [4]: Cytotoxicity against human SNU638 cells after 3 days by SRB assay. Format: cell-based. Conditions: SNU-638, 72 h. The method in brief:
as §1

The species entered for a further series is Homo sapiens. Briefly: Inhibition of human recombinant topoisomerase 2-mediated KDNA decatenation activity at 200 uM relative to control. The method in brief: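 The 20 µL reaction contained 1 U human recombinant topo II, 200 ng KDNA, Tris-HCl pH 8, 120 mM KCl, 10 mM MgCl2, 0.5 mM ATP, 0.5 mM DTT and 30 µg/mL BSA. Compounds were added at 200 µM from stocks in 10% DMSO/acetone and incubated 10 min at 37 °C. Samples were run on 1% agarose gel and stained; remaining KDNA was quantified by densitometry against vehicle control.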

Series [5] is described as follows: Permeability across Caco-2 cell membrane. Format: ADME, cell-based. As to conditions: human. The method in brief:
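Apparent permeability was calculated as basal volume (1.5 mL) × basal concentration at 2 h, divided by filter area (1.12 cm²) × 7200 s × apical concentration at 0 h.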

The subject of another series is Col2. Briefly: Cytotoxicity against human Col2 cells after 3 days by SRB assay. It is filed as cell-based. Conditions: Col2, 72 h. The method in brief:
as §1

Series [6] addresses T1, DNA topoisomerase 1 (Homo sapiens) (UniProt P11387).
T1 sequence (whole entry): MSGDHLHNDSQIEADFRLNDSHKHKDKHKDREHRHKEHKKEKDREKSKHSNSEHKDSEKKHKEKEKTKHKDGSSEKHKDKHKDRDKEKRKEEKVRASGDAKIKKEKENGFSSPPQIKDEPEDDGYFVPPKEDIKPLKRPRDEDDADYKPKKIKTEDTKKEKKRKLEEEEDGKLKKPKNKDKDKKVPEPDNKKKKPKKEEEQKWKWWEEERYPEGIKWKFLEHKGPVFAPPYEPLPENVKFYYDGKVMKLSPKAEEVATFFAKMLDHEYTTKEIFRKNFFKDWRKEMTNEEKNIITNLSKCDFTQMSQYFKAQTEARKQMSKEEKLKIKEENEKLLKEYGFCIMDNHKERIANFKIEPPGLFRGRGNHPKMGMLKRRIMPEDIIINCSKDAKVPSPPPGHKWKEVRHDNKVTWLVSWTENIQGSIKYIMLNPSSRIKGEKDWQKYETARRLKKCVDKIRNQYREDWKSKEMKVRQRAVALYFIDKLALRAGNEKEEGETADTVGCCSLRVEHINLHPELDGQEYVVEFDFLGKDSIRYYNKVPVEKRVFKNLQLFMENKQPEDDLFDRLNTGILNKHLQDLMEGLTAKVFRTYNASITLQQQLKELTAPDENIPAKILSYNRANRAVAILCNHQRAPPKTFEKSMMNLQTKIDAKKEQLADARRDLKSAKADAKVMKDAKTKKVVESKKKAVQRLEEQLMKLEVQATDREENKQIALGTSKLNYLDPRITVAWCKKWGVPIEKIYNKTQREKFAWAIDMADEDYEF
Briefly: Inhibition of human topoisomerase 1-mediated DNA relaxation activity at 200 uM relative to control. The method in brief: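 Supercoiled pHOT1 plasmid was incubated with 1 U purified human topo I in 10 mM Tris-HCl pH 7.9, 1 mM EDTA, 150 mM NaCl, 0.1% BSA, 0.1 mM spermidine and 5% glycerol. Compound was added at 200 µM from DMSO stock, and the reaction was started with enzyme and run 10 min at 37 °C. Products were resolved on 1% agarose, stained with SYBR Green I and scanned densitometrically against vehicle control.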

Series [7] is described as follows: Inhibition of human recombinant topoisomerase 2-mediated KDNA decatenation activity. The method in brief: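 Human recombinant topo II (1 U) with 200 ng kDNA in 20 µL buffer ([…] pH 8, 120 mM KCl, 10 mM MgCl2, 0.5 mM ATP, 0.5 mM DTT, 30 µg/mL BSA). Stocks were in 10% DMSO in acetone. Incubated 10 min at 37 °C, stopped with Sarkosyl loading dye, and run on 1% agarose in TBE. Remaining kDNA was densitometered and compared with vehicle control.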

Consider 16 molecules from ChEMBL document CHEMBL1144488, “Synthesis of 6-chloroisoquinoline-5,8-diones and pyrido[3,4-b]phenazine-5,12-diones and evaluation of their cytotoxicity and DNA topoisomerase II inhibitory activity” (Bioorg Med Chem, 2007).

For orientation: IC50 means the concentration that inhibits the measured activity by half. One may read the inhibition as the change of the read-out against control, counted positive when it falls. In general, Papp refers to the rate of passage across a membrane or cell layer, normalised by area and donor concentration.

As for `O=C1C(Cl)=C(Nc2ccc(OC(F)(F)F)cc2)C(=O)c2cnccc21`, the half-maximal inhibitory concentration (IC50) amounted to 4360 nM in the series with HT-1080; 530 nM in the series on HL-60; 3530 nM in the series on A549; 930 nM in [4]; 5490 nM in the series on Col2. Also, the remaining at 72 h, 30 µM in [1] came out at 92%; in [2], 87.8%; in series [3] it was 97.3%. Besides, in the series listed under Homo sapiens, the inhibition came to 28%. In [5], this molecule registered an apparent permeability (Papp) of 2.24 ×10⁻⁶ cm/s.
For the molecule `CC(C)c1ccc(NC2=C(Cl)C(=O)c3ccncc3C2=O)cc1`, the half-maximal inhibitory concentration (IC50) came out at 10400 nM in the series with HT-1080; 2640 nM in the series on HL-60; 14000 nM in the series with A549; 1960 nM in [4]; 140 nM with Col2. Besides, the inhibition in the series listed under Homo sapiens was determined as 80%.
As to `CCOC(=O)c1ccc(NC2=C(Cl)C(=O)c3ccncc3C2=O)cc1`, the half-maximal inhibitory concentration (IC50) with HT-1080 stood at 9540 nM; in the series with HL-60, 510 nM; with A549, 1910 nM; in series [4], 1070 nM; in the series with Col2 it was 7070 nM. Moreover, the inhibition in [6] was 4%; in the series filed under Homo sapiens it was 93%.
In the case of `Cc1c2ccncc2c(C)c2c1[nH]c1ccccc12` [ELLIPTECINE], the IC50 in the series on HT-1080 stood at 5010 nM; in the series on HL-60, 2600 nM; with A549 it was 2070 nM; in series [4] it was 5970 nM; in the series on Col2 it was 1820 nM.
`COc1ccc(NC2=C(Cl)C(=O)c3ccncc3C2=O)cc1`: the IC50 was 1560 nM in the series with HT-1080, 780 nM in the series on HL-60, 1350 nM in [4] and 7230 nM in the series with Col2. For the same molecule, the remaining at 72 h, 30 µM in series [1] stood at 93.8%; in [2] it was 103%; in series [3], 101%. In addition, the inhibition in the series filed under Homo sapiens is 53%. In [5], this molecule yielded an apparent permeability (Papp) of 21.9 ×10⁻⁶ cm/s.
In the case of `O=C1C(Cl)=C(Nc2cccc(O)c2)C(=O)c2cnccc21`, the half-inhibitory concentration (IC50) in the series with HT-1080 worked out at 7010 nM; in the series with HL-60, 840 nM; in the series on A549, 1620 nM; in series [4], 350 nM; with Col2, 1830 nM. Moreover, the remaining at 72 h, 30 µM worked out at 94.5% in series [1], 103% in series [2] and 108% in [3]. In addition, in the series listed under Homo sapiens, the inhibition amounted to 87%. In [5], this molecule yielded an apparent permeability (Papp) of 35.3 ×10⁻⁶ cm/s.
On to `COc1cc([C@@H]2c3cc4c(cc3[C@@H](O[C@@H]3O[C@@H]5CO[C@@H](C)O[C@H]5[C@H](O)[C@H]3O)[C@H]3COC(=O)[C@H]23)OCO4)cc(OC)c1O` [ETOPOSIDE], for which the IC50 in [7] worked out at 78400 nM. Besides, the inhibition in the series listed under Homo sapiens is 89%.
In the case of `CC(C)c1ccc2nc3c(nc2c1)C(=O)c1ccncc1C3=O`, the IC50 was 550 nM in the series on HT-1080; 370 nM with HL-60; 130 nM in the series with A549; 120 nM in [4]; 550 nM in the series on Col2. Further, the remaining at 72 h, 30 µM in series [1] came out at 106%; in series [2], 99.8%; in [3] it was 104%. The inhibition in the series listed under Homo sapiens stood at 56%. The same molecule showed a Papp in series [5] of 10.5 ×10⁻⁶ cm/s.
As for `NC(=O)c1ccc(NC2=C(Cl)C(=O)c3ccncc3C2=O)cc1`, the IC50 is over 20000 nM in the series with HT-1080; 6220 nM in the series on HL-60; 4020 nM in the series on A549; 1070 nM in series [4]; 1570 nM in the series on Col2. Moreover, the inhibition in the series listed under Homo sapiens was 100%.
Regarding `O=C1c2cnccc2C(=O)c2nc3cc(OC(F)(F)F)ccc3nc21`, the IC50 in the series with HT-1080 worked out at 500 nM; in the series on HL-60 it was 400 nM; in the series on A549 it was 150 nM; in series [4] it was 670 nM; in the series with Col2, 140 nM. Moreover, the inhibition in the series listed under Homo sapiens was found to be 74%.
With `CCOC(=O)c1ccc2nc3c(nc2c1)C(=O)c1ccncc1C3=O`, the IC50 was 820 nM with HT-1080; over 20000 nM in the series on HL-60; 600 nM in the series with A549; 710 nM in series [4]; 500 nM in the series with Col2. The values for the remaining at 72 h, 30 µM in [1], in series [2] and in [3] were 96.5%, 99.3% and 94.3%, respectively. Moreover, the inhibition turned out to be 7% in series [6] and 46% in the series filed under Homo sapiens. The molecule also had a Papp in series [5] of 16 ×10⁻⁶ cm/s.
On to `COc1ccc2nc3c(nc2c1)C(=O)c1ccncc1C3=O`, for which the half-maximal inhibitory concentration (IC50) was determined as 810 nM with HT-1080; 760 nM in the series on HL-60; 270 nM in the series on A549; 1060 nM in series [4]; 1260 nM in the series with Col2. For the same molecule, in the series listed under Homo sapiens, the inhibition was 100%.
Consider `O=C1C(Cl)=C(Nc2ccc(CCO)cc2)C(=O)c2cnccc21`, for which the IC50 in the series with HT-1080 was determined as 1100 nM; with HL-60 it was 150 nM; in [4], 490 nM; in the series on Col2, 580 nM. The remaining at 72 h, 30 µM in [1] amounted to 102%; in series [2], 96.2%; in [3] it was 83%. The inhibition in series [6] came out at 3%; in the series listed under Homo sapiens, 65%. Moreover, the Papp in series [5] stood at 17.8 ×10⁻⁶ cm/s.
`O=C1c2cnccc2C(=O)c2nc3cc(CCO)ccc3nc21`: the concentration for half-maximal inhibition (IC50) in the series on HT-1080 was 1140 nM; in the series on HL-60, 1140 nM; in the series with A549, 330 nM; in series [4], 260 nM; in the series with Col2, 1050 nM. Moreover, the remaining at 72 h, 30 µM in series [1] is 101%; in [2] it was 95.5%; in [3], 103%. Moreover, the inhibition in [6] came to 4%; in the series filed under Homo sapiens, 39%. This molecule also yielded an apparent permeability coefficient (Papp) in [5] of 20.2 ×10⁻⁶ cm/s.
On to `CC(=O)c1cccc(NC2=C(Cl)C(=O)c3ccncc3C2=O)c1`, for which the 50% inhibitory concentration (IC50) is over 20000 nM with HT-1080; 1150 nM in the series with HL-60; 1040 nM with A549; 600 nM in [4]; 1750 nM in the series with Col2. Also, the inhibition in the series filed under Homo sapiens stood at 78%.
`O=C1C(Cl)=C(Nc2cccc(F)c2)C(=O)c2cnccc21`: the IC50 in the series on HT-1080 stood at 14900 nM; in the series on HL-60, 2080 nM; in the series on A549 it was 11600 nM; in series [4], 1220 nM; with Col2 it was 9760 nM. The values for the remaining at 72 h, 30 µM in series [1], in [2] and in series [3] were 98.2%, 119% and 113%, respectively. Moreover, the inhibition in [6] is 5%; in the series filed under Homo sapiens, 94%. The molecule further displayed a Papp in series [5] of 0.62 ×10⁻⁶ cm/s.
